What was measured:
[1] = molecular target: T1, Receptor-interacting serine/threonine-protein kinase 1 (Homo sapiens, UniProt Q13546); assay: Displacement of fluorescein labeled ATP probe from full length His/GST-tagged RIPK1 (unknown origin) incubated for 60 mins by HTRF assay
T1 sequence (Q13546 whole entry): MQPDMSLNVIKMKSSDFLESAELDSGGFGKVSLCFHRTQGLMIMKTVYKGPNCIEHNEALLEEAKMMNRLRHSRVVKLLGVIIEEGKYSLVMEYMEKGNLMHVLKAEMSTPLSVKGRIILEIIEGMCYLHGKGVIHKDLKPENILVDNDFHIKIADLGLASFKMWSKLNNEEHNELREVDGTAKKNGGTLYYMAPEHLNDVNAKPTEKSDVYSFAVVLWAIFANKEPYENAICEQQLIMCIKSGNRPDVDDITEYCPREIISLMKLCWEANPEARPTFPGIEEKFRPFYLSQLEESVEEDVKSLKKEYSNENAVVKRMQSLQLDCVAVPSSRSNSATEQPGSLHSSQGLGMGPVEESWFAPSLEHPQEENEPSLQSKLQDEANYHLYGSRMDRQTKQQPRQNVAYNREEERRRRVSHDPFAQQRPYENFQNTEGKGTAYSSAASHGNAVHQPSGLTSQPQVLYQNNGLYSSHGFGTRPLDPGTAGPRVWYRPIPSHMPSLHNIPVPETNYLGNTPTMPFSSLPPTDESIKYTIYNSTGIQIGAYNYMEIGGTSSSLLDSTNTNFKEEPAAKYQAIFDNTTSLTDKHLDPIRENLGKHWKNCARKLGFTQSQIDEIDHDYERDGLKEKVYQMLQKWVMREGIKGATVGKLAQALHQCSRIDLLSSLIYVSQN

[2] = Selectivity index, ratio of IC50 for displacement of fluorescein labeled ATP probe from His/GST-tagged RIPK2 (unknown origin) incubated for 60 mins by HTRF assay to IC50 for displacement of fluorescein labeled ATP probe from His/GST-tagged c-Met (unknown origin) incubated for 60 mins by HTRF assay; settings: human, 1 h
[3] = molecular target: T2, Receptor-interacting serine/threonine-protein kinase 2 (Homo sapiens, UniProt O43353); assay: Displacement of fluorescein labeled ATP probe from His/GST-tagged RIPK2 (unknown origin) incubated for 60 mins by HTRF assay
[4] = Selectivity index, ratio of IC50 for displacement of fluorescein labeled ATP probe from His/GST-tagged RIPK1 (unknown origin) incubated for 60 mins by HTRF assay to IC50 for displacement of fluorescein labeled ATP probe from His/GST-tagged c-Met (unknown origin) incubated for 60 mins by HTRF assay; settings: human, 1 h
[5] = molecular target: T3, Receptor-interacting serine/threonine-protein kinase 3 (Homo sapiens, UniProt Q9Y572); assay: Displacement of fluorescein labeled ATP probe from full length His/GST-tagged RIPK3 (unknown origin) incubated for 60 mins by HTRF assay
Target sequence in this assay (Q9Y572 whole entry): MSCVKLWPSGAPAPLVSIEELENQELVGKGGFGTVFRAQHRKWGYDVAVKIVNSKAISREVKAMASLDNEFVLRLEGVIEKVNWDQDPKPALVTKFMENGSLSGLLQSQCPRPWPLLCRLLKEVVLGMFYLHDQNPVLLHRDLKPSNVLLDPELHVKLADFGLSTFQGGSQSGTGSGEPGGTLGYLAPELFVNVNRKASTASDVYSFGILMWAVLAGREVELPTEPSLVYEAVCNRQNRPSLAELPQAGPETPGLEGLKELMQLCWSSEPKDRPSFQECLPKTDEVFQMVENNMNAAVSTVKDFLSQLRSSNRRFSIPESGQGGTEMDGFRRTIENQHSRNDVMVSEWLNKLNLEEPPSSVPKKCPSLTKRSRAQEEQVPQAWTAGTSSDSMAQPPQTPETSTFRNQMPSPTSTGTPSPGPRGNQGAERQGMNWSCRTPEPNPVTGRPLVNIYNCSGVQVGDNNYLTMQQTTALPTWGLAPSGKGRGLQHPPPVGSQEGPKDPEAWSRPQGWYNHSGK

[6] = molecular target: Hepatocyte growth factor receptor (Homo sapiens, UniProt P08581); assay: Displacement of fluorescein labeled ATP probe from His/GST-tagged c-Met (unknown origin) incubated for 60 mins by HTRF assay
Homo sapiens [7] = species on record: Homo sapiens; assay: (§1) Selectivity index, ratio of IC50 for displacement of fluorescein labeled ATP probe from His/GST-tagged c-Met (unknown origin) incubated for 60 mins by HTRF assay to IC50 for displacement of fluorescein labeled ATP probe from full length His/GST-tagged RIPK3 (unknown origin) incubated for 60 mins by HTRF assay
[8] = molecular target: T1, Receptor-interacting serine/threonine-protein kinase 1; assay: Displacement of fluorescein labeled ATP probe from His/GST-tagged RIPK1 (unknown origin) incubated for 60 mins by HTRF assay
[9] = molecular target: Mitogen-activated protein kinase 14 (Homo sapiens, UniProt Q16539); assay: Binding affinity to p38alpha (unknown origin); type: ADME
Homo sapiens [10] = species on record: Homo sapiens; assay: as §1, with “RIPK1” for “c-Met”
[11] = molecular target: T3, Receptor-interacting serine/threonine-protein kinase 3; assay: Displacement of fluorescein labeled probe from full length human GST-tagged RIPK3 expressed in Sf9 cells incubated for 60 mins by HTRF assay
Target sequence in this assay (Q9Y572 whole entry): as above

[12] = molecular target: T3, Receptor-interacting serine/threonine-protein kinase 3; assay: Time dependent inhibition of full length His/GST-tagged RIPK3 (unknown origin) measured every 5 mins for 60 mins in presence of fluorescein labeled probe by HTRF assay relative to control; settings: 1 h
Target sequence in this assay (Q9Y572 whole entry, looked up): as the sequence (Q9Y572 whole entry) above

[13] = molecular target: T3, Receptor-interacting serine/threonine-protein kinase 3; assay: as above; settings: 1 h; remark: listed apart in the source
Target sequence in this assay (Q9Y572 whole entry, looked up): as the sequence (Q9Y572 whole entry) above

[14] = molecular target: T3, Receptor-interacting serine/threonine-protein kinase 3; assay: Time dependent inhibition of full length His/GST-tagged RIPK3 (unknown origin) measured every 5 mins for 60 mins in presence of fluorescein labeled probe by HTRF assay relative to control
Outline: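 Active full-length RIPK3 was preformed as a complex with the fluorescent probe and antibody. Inhibitor was then added as an 11-point concentration-response series, with HTRF read at 5 and 60 min. Time dependency was scored as the fold shift in IC50 between the two reads; ≥5-fold flagged possible slow binding.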
Target sequence in this assay (Q9Y572 whole entry, looked up): as the sequence (Q9Y572 whole entry) above

[15] = molecular target: T2, Receptor-interacting serine/threonine-protein kinase 2; assay: Displacement of fluorescein labeled probe from full length human GST-tagged RIPK2 expressed in Sf9 cells incubated for 60 mins by HTRF assay
[16] = molecular target: T1, Receptor-interacting serine/threonine-protein kinase 1; assay: Displacement of fluorescein labeled probe from full length human GST-tagged RIPK1 expressed in Sf9 cells incubated for 60 mins by HTRF assay

Chain of Hepatocyte growth factor receptor (P08581 whole entry): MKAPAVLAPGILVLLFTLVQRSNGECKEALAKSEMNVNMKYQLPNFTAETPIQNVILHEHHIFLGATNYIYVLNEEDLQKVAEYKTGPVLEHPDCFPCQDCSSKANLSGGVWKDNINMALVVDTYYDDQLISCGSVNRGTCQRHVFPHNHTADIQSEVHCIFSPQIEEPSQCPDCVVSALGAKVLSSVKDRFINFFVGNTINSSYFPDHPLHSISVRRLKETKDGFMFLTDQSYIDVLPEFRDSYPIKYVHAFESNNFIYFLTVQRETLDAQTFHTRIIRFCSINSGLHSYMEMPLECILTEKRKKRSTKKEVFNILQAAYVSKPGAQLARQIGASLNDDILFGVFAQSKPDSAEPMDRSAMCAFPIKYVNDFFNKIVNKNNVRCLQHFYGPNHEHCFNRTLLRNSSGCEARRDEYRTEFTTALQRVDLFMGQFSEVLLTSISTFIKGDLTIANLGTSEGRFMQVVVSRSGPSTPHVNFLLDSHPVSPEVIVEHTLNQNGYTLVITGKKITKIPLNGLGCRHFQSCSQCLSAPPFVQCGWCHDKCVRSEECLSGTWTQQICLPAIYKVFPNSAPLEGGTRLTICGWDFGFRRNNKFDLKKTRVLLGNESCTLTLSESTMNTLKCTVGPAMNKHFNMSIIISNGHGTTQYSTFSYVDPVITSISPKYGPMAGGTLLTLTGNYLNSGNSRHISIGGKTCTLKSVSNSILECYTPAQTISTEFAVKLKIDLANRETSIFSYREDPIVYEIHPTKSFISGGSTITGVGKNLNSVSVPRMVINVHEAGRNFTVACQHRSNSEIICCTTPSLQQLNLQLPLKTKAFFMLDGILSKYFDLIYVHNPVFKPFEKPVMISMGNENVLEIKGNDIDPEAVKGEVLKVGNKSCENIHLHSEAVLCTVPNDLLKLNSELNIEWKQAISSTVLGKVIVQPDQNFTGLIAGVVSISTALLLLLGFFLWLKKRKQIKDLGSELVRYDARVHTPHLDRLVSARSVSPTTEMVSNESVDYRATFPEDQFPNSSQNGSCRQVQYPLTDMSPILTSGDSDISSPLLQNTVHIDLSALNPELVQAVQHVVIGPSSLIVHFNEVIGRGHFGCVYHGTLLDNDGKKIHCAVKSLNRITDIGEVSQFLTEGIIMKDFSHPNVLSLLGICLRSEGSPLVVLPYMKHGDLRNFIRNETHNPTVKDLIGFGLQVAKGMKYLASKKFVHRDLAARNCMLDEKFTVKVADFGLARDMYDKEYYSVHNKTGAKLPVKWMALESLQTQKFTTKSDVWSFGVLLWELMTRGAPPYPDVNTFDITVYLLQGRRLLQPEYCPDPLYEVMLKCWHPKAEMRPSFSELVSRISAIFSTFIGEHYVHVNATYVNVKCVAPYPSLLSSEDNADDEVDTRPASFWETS
T2 sequence (O43353 whole entry): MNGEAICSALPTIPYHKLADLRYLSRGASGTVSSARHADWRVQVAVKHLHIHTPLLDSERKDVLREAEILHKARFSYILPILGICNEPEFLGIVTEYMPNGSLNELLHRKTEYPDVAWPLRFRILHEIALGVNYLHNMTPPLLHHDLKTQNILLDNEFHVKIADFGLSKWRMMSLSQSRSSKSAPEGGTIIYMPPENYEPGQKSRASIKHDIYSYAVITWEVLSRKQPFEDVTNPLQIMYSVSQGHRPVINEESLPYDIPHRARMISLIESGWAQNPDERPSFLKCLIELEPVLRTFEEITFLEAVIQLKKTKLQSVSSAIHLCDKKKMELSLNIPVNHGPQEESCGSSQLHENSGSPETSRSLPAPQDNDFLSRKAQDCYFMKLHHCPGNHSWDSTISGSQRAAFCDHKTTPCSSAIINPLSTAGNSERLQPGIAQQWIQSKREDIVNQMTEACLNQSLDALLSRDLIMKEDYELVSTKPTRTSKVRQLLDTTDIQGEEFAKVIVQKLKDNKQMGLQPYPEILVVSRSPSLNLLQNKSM
Chain of Mitogen-activated protein kinase 14 (Q16539 whole entry): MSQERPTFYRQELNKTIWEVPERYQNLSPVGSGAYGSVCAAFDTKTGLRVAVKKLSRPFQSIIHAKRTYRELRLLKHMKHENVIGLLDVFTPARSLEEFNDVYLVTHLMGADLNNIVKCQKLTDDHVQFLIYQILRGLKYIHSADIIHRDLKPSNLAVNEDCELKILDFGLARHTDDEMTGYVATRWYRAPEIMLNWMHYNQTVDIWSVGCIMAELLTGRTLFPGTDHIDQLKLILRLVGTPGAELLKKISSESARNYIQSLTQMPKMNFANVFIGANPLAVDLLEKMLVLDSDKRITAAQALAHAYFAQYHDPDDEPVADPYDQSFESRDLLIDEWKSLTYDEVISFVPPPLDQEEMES

Cc1c(NC(=O)c2cccn(-c3ccc(F)cc3)c2=O)ccc(Oc2ccncc2)c1C
IC50 [1]: > 15 µM
Ratio IC50 [2]: > 10
IC50 [3]: > 15 µM
Ratio IC50 [4]: > 10
IC50 [5]: 0.18 µM
IC50 [6]: > 1.5 µM
Ratio IC50 (Homo sapiens [7]): > 10

Cc1c(NC(=O)c2cccn(-c3ccc(F)cc3)c2=O)ccc(Oc2ccnc(NC(=O)C3CC3)c2)c1C
IC50 [3]: > 10 µM
IC50 [8]: 5.5 µM
IC50 [5]: 0.091 µM
IC50 [6]: 1.1 µM
Ratio IC50 (Homo sapiens [7]): 100

O=C(Nc1ccc(Oc2ccncc2)c(F)c1)c1cccn(-c2ccc(F)cc2)c1=O
IC50 [3]: > 15 µM
IC50 [8]: > 15 µM
IC50 [5]: 0.4 µM
IC50 [6]: 0.018 µM

Cc1cc(NC(=O)c2cccn(-c3ccc(F)cc3)c2=O)cc(C)c1Oc1ccnc(NC(=O)C2CC2)c1
IC50 [3]: 3.1 µM
IC50 [8]: 11 µM
IC50 [5]: 0.088 µM
IC50 [6]: 0.3 µM

O=C(Nc1ccc(Oc2ccncc2)c2ccccc12)c1cccn(-c2ccc(F)cc2)c1=O
IC50 [3]: > 15 µM
IC50 [8]: > 15 µM
IC50 [5]: 0.05 µM
Activity [9]: Active
IC50 [6]: 12 µM

Cc1cc(NC(=O)c2cccn(-c3ccc(F)cc3)c2=O)ccc1Oc1ccnc(NC(=O)C2CC2)c1
IC50 [3]: 0.68 µM
IC50 [8]: 0.2 µM
IC50 [5]: 0.008 µM
IC50 [6]: 0.0063 µM

CC#Cc1c(Oc2ccc(NC(=O)c3cccn(-c4ccc(F)cc4)c3=O)cc2F)ccnc1N
IC50 [1]: 0.6 µM
IC50 [3]: 3 µM
IC50 [5]: 0.016 µM

O=C(Nc1ccc(Oc2ccnc(NC(=O)C3CC3)c2)c(F)c1)c1cccn(-c2ccc(F)cc2)c1=O
Ratio IC50 (Homo sapiens [10]): 38
IC50 [3]: 1.8 µM
IC50 [8]: 0.18 µM
IC50 [5]: 0.0029 µM
IC50 [6]: 0.0025 µM

O=C(Nc1ccc(Oc2ccncc2)c(F)c1)c1cccc(-c2ccc(F)cc2)c1
IC50 [3]: > 15 µM
IC50 [8]: > 15 µM
IC50 [5]: > 15 µM
IC50 [6]: 4.5 µM

O=C(Nc1ccc(Oc2ccnc3[nH]ccc23)c(F)c1)c1cccn(-c2ccc(F)cc2)c1=O
IC50 [3]: > 15 µM
IC50 [8]: 1.5 µM
IC50 [5]: 0.18 µM

Nc1ccc(C#Cc2c(Oc3ccc(NC(=O)c4cccn(-c5ccc(F)cc5)c4=O)cc3F)ccnc2N)nc1
IC50 [11]: 0.0003 µM
fold change (FC) [12]: 6
fold change (FC) [13]: 6
fold change (FC) [14]: 6
IC50 [15]: 2.4 µM
IC50 [16]: 0.31 µM

Cc1cc(NC(=O)c2cccn(-c3ccc(F)cc3)c2=O)cc(C)c1Oc1ccncc1
IC50 [3]: 13 µM
IC50 [8]: > 15 µM
IC50 [5]: 0.32 µM
IC50 [6]: 0.5 µM

Cc1ccc(COC(=O)Nc2cc(-c3cc4c([nH]3)CCNC4=O)ccn2)cc1
IC50 [11]: 0.27 µM
fold change (FC) [12]: 2
IC50 [15]: 0.05 µM
IC50 [16]: 17 µM

Reference: ChEMBL document CHEMBL4342476, “Identification of RIPK3 Type II Inhibitors Using High-Throughput Mechanistic Studies in Hit Triage” (ACS Med Chem Lett, 2020)
